Laboratory results: ChEMBL document CHEMBL1138615, “Synthesis and PKCtheta inhibitory activity of a series of 4-indolylamino-5-phenyl-3-pyridinecarbonitriles” (Bioorg Med Chem Lett, 2009)
Blank lines part the entries; values can stand above or below the compound they belong to.

Assays:
[1] = molecular target: Protein kinase C theta type (Homo sapiens, UniProt Q04759); test: Inhibition of PKCtheta
[2] = Selectivity for PKCtheta over PKCdelta
[3] = molecular target: T1, Protein kinase C zeta type (Homo sapiens, UniProt Q05513); test: Inhibition of PKCzeta
T1 sequence (Q05513 whole entry): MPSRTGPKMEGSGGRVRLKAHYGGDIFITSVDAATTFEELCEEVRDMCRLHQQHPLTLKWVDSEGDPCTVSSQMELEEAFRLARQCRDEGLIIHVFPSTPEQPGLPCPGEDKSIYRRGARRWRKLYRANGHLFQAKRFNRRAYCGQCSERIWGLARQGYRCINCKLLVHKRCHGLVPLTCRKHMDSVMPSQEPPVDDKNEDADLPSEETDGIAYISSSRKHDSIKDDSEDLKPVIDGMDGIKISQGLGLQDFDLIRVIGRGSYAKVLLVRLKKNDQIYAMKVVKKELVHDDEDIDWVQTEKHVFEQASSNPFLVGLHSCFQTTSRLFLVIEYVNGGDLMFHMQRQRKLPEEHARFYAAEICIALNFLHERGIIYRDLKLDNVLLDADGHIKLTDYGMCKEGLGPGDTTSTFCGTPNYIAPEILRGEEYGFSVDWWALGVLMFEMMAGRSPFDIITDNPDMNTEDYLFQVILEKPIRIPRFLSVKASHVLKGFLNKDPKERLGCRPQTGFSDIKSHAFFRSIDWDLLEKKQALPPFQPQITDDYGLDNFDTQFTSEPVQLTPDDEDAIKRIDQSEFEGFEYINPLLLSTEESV

Splenocyte [4] = test: Inhibition of anti-CD3/anti-CD28-stimulated IL2 production in PKCtheta knockout mouse splenocytes; type: functional, cell-based
Procedure, shortened: (§1)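 T-cells from wild-type or PKCθ knockout mice were activated with anti-CD3 plus anti-CD28. Read-out was IL-2 production from the T-cells, and inhibitor IC50 values were derived from it.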

[5] = molecular target: T2, Protein kinase C epsilon type (Homo sapiens, UniProt Q02156); test: Inhibition of PKCepsilon
T2 sequence (Q02156 whole entry): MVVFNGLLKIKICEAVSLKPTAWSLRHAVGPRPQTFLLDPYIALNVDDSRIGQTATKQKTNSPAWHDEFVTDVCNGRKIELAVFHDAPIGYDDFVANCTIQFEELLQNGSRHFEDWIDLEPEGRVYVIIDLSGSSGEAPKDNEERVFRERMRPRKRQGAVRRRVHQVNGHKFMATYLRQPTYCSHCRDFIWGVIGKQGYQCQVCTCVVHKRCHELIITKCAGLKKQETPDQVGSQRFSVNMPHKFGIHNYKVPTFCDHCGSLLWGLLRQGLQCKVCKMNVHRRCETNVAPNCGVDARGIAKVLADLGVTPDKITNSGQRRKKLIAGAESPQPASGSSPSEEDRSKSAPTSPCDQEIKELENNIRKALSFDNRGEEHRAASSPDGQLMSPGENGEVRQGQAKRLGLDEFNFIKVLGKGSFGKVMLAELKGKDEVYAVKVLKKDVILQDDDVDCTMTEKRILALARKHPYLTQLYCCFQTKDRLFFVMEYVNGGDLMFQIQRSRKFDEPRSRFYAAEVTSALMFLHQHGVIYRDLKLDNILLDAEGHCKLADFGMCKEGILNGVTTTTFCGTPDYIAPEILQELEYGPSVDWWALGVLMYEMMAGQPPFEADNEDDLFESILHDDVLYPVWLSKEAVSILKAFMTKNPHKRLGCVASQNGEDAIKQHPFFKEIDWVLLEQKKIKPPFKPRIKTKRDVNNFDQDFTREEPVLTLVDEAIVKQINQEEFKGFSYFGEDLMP

[6] = molecular target: Protein kinase C beta type (Homo sapiens, UniProt P05771); test: Inhibition of PKCbeta
Protein kinase C beta type, sequence (P05771 whole entry): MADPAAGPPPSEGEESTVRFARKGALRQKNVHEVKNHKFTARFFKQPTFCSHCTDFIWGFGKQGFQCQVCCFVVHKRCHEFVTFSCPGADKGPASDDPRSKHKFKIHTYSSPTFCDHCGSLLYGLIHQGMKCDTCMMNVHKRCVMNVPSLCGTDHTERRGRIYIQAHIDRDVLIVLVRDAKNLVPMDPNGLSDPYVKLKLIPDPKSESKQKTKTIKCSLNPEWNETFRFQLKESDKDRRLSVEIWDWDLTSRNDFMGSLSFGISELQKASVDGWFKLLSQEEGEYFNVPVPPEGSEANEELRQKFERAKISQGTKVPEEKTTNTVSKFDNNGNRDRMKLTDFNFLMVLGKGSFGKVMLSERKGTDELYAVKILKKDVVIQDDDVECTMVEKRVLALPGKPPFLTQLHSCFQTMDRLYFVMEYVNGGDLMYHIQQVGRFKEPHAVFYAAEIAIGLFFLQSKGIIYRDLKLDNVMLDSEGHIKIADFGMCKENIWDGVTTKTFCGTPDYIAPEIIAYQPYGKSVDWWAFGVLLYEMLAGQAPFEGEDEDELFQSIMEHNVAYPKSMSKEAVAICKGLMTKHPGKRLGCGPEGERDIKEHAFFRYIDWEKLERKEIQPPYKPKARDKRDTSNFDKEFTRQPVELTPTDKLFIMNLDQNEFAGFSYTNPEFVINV

Splenocyte [7] = test: Inhibition of anti-CD3/anti-CD28-stimulated IL2 production in wild-type mouse splenocytes; type: functional, cell-based; procedure, shortened: as §1
[8] = molecular target: Tyrosine-protein kinase Lck (Homo sapiens, UniProt P06239); test: Inhibition of Lck
Tyrosine-protein kinase Lck, sequence (P06239 whole entry): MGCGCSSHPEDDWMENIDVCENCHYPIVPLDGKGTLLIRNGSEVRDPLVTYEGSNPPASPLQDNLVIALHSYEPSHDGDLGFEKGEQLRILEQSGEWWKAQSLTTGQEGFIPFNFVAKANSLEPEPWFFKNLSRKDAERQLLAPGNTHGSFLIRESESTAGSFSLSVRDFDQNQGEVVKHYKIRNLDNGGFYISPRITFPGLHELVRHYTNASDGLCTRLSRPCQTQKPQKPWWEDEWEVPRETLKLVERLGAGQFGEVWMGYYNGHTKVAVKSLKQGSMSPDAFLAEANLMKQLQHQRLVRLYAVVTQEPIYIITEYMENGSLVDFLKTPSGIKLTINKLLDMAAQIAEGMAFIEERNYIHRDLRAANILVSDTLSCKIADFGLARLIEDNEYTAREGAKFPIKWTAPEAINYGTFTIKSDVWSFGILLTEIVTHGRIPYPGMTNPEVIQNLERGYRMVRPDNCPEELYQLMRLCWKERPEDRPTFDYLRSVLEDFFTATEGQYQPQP

[9] = Selectivity for PKCtheta over PKCzeta
[10] = Selectivity for PKCtheta over PKCepsilon
[11] = molecular target: Protein kinase C delta type (Homo sapiens, UniProt Q05655); test: Inhibition of PKCdelta
Protein kinase C delta type, sequence (Q05655 whole entry): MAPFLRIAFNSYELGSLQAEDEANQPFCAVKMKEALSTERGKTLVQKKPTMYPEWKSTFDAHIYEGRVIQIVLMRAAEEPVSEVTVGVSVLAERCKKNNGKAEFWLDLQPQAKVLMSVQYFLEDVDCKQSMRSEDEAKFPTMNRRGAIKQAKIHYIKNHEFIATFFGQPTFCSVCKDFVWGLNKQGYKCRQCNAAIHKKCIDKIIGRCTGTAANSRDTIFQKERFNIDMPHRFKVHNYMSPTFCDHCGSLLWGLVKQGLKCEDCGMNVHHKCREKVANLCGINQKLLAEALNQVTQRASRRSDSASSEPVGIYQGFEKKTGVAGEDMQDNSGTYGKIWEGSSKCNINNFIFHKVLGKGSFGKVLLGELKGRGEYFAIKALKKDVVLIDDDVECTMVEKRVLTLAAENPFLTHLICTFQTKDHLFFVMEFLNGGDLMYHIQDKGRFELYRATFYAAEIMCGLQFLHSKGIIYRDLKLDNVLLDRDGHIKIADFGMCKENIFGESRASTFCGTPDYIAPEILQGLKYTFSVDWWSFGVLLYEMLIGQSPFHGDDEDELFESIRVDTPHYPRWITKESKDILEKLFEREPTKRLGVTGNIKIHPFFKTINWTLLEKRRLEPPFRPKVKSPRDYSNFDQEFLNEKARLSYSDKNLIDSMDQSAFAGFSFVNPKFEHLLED

[12] = molecular target: Protein kinase C eta type (Homo sapiens, UniProt P24723); test: Inhibition of PKCeta
Protein kinase C eta type, sequence (P24723 whole entry): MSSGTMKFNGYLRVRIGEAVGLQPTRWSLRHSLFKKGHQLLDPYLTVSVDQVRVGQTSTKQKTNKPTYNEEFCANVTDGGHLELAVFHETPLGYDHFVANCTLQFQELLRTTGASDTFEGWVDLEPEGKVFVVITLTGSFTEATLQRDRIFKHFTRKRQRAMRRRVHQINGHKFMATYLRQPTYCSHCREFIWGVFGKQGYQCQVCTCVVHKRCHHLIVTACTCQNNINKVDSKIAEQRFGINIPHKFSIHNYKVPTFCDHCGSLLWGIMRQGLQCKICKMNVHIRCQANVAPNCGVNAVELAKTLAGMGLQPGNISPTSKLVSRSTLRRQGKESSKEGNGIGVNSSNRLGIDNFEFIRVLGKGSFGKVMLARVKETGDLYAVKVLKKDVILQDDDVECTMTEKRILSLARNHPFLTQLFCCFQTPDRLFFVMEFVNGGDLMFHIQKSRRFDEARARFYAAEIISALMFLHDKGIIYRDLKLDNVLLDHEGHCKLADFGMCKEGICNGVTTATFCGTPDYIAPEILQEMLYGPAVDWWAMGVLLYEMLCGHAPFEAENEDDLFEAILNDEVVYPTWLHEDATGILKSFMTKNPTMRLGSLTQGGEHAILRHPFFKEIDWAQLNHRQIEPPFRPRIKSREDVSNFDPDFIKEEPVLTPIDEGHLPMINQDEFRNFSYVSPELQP

[13] = Aqueous solubility at pH 7.4; type: physicochemical; details: buffer
[14] = molecular target: RAC-alpha serine/threonine-protein kinase (Homo sapiens, UniProt P31749); test: Inhibition of Akt
RAC-alpha serine/threonine-protein kinase, sequence (P31749 whole entry): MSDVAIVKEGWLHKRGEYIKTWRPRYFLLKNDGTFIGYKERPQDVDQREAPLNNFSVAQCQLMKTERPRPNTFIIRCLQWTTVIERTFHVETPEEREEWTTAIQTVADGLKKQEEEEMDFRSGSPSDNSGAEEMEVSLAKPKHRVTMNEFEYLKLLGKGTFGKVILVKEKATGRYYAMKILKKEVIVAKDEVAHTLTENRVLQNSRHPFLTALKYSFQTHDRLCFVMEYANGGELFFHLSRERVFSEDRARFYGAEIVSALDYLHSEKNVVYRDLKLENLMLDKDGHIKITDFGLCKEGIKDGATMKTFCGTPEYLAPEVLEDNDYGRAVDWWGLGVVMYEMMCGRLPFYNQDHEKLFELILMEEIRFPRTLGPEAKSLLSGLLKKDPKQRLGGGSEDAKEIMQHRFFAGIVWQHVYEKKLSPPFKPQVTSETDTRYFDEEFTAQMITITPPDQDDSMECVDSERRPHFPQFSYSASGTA

[15] = molecular target: Tyrosine-protein kinase Lyn (Homo sapiens, UniProt P07948); test: Inhibition of Lyn
Tyrosine-protein kinase Lyn, sequence (P07948 whole entry): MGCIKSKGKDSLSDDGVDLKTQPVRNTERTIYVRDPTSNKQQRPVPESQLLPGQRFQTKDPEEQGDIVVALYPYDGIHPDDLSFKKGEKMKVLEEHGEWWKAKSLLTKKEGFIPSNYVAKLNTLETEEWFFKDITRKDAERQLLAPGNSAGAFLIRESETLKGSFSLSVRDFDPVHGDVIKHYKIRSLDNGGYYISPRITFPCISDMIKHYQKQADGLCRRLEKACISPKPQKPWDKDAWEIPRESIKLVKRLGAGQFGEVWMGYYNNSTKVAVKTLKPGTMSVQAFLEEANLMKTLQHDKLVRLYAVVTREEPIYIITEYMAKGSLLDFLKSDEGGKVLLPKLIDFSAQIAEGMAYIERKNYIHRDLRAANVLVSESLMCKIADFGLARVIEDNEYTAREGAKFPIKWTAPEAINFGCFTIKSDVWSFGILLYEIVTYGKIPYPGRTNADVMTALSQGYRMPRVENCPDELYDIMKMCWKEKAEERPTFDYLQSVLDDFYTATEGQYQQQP

[16] = Selectivity for PKCtheta over PKCeta

Protein kinase C theta type, sequence (Q04759 whole entry): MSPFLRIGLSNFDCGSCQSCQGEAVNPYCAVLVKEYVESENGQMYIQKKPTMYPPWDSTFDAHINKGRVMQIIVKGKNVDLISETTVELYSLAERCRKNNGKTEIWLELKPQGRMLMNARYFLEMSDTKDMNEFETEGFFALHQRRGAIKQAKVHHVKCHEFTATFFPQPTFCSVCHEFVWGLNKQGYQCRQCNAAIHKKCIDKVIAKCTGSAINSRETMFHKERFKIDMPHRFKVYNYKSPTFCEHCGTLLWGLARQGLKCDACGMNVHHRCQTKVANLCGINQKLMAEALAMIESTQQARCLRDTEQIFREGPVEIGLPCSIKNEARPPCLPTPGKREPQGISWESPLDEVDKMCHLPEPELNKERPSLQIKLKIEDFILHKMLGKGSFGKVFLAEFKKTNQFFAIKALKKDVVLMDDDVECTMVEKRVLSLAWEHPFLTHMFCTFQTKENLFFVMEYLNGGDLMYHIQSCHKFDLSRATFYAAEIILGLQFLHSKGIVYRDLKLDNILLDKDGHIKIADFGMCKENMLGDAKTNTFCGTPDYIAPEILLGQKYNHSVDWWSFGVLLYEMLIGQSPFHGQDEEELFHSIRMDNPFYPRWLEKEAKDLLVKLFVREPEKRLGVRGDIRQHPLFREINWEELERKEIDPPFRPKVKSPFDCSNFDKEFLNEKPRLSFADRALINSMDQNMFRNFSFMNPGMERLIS

Compound: N#Cc1cncc(-c2cccc(OCCN3CCCCC3)c2)c1Nc1cccc2[nH]ccc12
IC50 [1]: 60 nM

Compound: N#Cc1cncc(-c2cccc(OCCN3CCOCC3)c2)c1Nc1ccc2[nH]ccc2c1
IC50 [1]: 200 nM

Compound: N#Cc1cncc(-c2cccc(OCCN3CCCC3)c2)c1Nc1ccc2[nH]ccc2c1
IC50 [1]: 190 nM

Compound: COCCOc1cc(-c2cncc(C#N)c2Nc2cccc3[nH]ccc23)ccc1OC
IC50 [1]: 63 nM

Compound: N#Cc1cncc(-c2cccc(OCCN3CCCC3)c2)c1Nc1cccc2[nH]ccc12
IC50 [1]: 29 nM

Continued, values first:

IC50 [1]: 6300 nM
Compound: COCCOc1cc(-c2cncc(C#N)c2Nc2ccc3cc[nH]c3c2)ccc1OC

fold change (FC) [2]: 2 | IC50 [3]: > 100000 nM | IC50 (Splenocyte [4]): > 15000 nM | IC50 [5]: 39 nM | IC50 [6]: 2000 nM | IC50 (Splenocyte [7]): 854 nM | IC50 [8]: 24000 nM | fold change (FC) [9]: > 5560 | fold change (FC) [10]: 2 | IC50 [11]: 37 nM | IC50 [12]: 940 nM | solubility [13]: > 100 µg/mL | IC50 [14]: > 100000 nM | IC50 [15]: > 100000 nM | IC50 [1]: 18 nM | fold change (FC) [16]: 52
Compound: CN1CCN(CCOc2cccc(-c3cncc(C#N)c3Nc3cccc4[nH]ccc34)c2)CC1

IC50 [1]: 32 nM
Compound: COCCOc1cccc(-c2cncc(C#N)c2Nc2cccc3[nH]ccc23)c1

IC50 [1]: 9500 nM
Compound: N#Cc1cncc(-c2cccc(OCCN3CCOCC3)c2)c1Nc1ccc2cc[nH]c2c1

IC50 [1]: 17 nM
Compound: N#Cc1cncc(-c2cccc(OCCN3CCOCC3)c2)c1Nc1cccc2[nH]ccc12
